Measured values reported in ChEMBL document CHEMBL3797202, “Novel Oxindole Sulfonamides and Sulfamides: EPZ031686, the First Orally Bioavailable Small Molecule SMYD3 Inhibitor” (ACS Med Chem Lett, 2016).
pIC50: −log10 of the molar value.

Experiments:
[1] = biological target: Protein arginine N-methyltransferase 3 (Homo sapiens) (UniProt O60678); experiment: Inhibition of PRMT3 (unknown origin) at 10 uM relative to control
[2] = biological target: Protein arginine N-methyltransferase 6 (Homo sapiens) (UniProt Q96LA8); experiment: Inhibition of PRMT6 (unknown origin) at 10 uM relative to control
Protein arginine N-methyltransferase 6 (Homo sapiens), sequence (Q96LA8 whole entry, looked up): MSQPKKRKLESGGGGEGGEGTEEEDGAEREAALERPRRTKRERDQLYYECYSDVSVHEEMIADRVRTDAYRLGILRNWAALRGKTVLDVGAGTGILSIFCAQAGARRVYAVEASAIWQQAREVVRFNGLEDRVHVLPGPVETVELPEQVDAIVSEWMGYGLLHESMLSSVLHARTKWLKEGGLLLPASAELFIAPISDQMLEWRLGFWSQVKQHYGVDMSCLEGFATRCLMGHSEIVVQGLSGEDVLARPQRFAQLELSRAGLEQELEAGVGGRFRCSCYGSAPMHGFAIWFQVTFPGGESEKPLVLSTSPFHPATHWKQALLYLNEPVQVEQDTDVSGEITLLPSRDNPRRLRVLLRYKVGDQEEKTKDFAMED

[3] = Fraction unbound in CD1 mouse plasma at 1 uM incubated for 16 hrs by LC-MS/MS based equilibrium dialysis method; format: ADME, cell-free
[4] = biological target: T1, Histone-lysine N-methyltransferase NSD3 (Homo sapiens) (UniProt Q9BZ95); experiment: Inhibition of WHSC1L1 (unknown origin) at 10 uM relative to control
T1 sequence (whole entry): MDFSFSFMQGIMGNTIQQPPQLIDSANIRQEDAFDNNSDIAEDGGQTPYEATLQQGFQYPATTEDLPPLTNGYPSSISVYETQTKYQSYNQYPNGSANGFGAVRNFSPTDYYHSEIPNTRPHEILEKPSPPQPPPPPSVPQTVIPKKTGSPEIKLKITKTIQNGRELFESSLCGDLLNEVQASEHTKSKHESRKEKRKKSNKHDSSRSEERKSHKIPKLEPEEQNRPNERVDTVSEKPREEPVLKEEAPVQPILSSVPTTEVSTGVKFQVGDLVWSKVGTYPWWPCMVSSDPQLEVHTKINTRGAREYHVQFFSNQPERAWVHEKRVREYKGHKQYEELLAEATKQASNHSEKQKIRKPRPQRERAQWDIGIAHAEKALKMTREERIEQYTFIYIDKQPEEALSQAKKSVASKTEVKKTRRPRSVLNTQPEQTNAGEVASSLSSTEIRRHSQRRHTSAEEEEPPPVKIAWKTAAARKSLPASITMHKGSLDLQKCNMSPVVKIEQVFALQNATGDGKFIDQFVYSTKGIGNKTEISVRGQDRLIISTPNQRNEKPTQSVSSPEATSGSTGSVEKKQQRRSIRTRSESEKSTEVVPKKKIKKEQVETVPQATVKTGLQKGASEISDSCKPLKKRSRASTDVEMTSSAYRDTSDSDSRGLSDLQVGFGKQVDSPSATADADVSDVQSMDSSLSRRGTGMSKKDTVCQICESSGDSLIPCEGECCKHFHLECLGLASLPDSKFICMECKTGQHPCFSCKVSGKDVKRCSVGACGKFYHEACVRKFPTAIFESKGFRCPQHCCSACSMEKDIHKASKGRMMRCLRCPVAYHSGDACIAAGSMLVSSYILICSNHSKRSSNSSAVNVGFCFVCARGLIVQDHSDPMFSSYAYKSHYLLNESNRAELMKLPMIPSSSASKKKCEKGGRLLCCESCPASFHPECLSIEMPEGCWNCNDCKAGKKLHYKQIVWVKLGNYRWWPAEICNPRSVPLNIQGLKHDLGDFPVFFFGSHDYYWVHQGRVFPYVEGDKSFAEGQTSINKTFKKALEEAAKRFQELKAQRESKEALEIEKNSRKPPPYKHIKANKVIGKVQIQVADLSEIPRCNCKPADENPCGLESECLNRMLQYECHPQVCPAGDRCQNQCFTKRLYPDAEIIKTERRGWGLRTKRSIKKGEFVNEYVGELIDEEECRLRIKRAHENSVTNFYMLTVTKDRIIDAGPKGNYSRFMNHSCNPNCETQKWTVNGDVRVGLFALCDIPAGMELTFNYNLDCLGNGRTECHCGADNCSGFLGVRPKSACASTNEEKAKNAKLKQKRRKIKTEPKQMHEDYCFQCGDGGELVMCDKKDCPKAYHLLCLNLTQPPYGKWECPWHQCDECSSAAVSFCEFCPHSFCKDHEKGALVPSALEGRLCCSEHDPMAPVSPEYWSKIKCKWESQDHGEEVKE

[5] = biological target: N-lysine methyltransferase SMYD2 (Homo sapiens, UniProt Q9NRG4); experiment: Inhibition of SMYD2 (unknown origin)
N-lysine methyltransferase SMYD2, sequence (Q9NRG4 whole entry): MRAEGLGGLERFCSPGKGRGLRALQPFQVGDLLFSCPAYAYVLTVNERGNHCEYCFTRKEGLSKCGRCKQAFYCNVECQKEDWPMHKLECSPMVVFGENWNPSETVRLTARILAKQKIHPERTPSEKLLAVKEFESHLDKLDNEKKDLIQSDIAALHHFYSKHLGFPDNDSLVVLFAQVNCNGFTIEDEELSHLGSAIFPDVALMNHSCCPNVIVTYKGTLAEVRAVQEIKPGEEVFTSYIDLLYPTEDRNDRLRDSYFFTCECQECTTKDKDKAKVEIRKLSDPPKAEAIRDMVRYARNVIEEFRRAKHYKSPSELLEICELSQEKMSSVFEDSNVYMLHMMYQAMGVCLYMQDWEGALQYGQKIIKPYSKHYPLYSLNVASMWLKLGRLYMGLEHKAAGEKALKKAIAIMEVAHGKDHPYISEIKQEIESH

[6] = Intrinsic clearance in CD1 mouse liver microsomes at 1 uM incubated for 5 to 45 mins by LC-MS/MS analysis in presence of NADPH; format: ADME; details: read-out: CLH
Summary of the method: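 Mouse liver microsomal incubations; clearance scaled from microsomal data and reported as a mean value.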

[7] = biological target: T2, Histone-lysine N-methyltransferase EHMT1 (Homo sapiens) (UniProt Q9H9B1); experiment: Inhibition of EHMT1 (unknown origin) at 10 uM relative to control
T2 sequence (whole entry): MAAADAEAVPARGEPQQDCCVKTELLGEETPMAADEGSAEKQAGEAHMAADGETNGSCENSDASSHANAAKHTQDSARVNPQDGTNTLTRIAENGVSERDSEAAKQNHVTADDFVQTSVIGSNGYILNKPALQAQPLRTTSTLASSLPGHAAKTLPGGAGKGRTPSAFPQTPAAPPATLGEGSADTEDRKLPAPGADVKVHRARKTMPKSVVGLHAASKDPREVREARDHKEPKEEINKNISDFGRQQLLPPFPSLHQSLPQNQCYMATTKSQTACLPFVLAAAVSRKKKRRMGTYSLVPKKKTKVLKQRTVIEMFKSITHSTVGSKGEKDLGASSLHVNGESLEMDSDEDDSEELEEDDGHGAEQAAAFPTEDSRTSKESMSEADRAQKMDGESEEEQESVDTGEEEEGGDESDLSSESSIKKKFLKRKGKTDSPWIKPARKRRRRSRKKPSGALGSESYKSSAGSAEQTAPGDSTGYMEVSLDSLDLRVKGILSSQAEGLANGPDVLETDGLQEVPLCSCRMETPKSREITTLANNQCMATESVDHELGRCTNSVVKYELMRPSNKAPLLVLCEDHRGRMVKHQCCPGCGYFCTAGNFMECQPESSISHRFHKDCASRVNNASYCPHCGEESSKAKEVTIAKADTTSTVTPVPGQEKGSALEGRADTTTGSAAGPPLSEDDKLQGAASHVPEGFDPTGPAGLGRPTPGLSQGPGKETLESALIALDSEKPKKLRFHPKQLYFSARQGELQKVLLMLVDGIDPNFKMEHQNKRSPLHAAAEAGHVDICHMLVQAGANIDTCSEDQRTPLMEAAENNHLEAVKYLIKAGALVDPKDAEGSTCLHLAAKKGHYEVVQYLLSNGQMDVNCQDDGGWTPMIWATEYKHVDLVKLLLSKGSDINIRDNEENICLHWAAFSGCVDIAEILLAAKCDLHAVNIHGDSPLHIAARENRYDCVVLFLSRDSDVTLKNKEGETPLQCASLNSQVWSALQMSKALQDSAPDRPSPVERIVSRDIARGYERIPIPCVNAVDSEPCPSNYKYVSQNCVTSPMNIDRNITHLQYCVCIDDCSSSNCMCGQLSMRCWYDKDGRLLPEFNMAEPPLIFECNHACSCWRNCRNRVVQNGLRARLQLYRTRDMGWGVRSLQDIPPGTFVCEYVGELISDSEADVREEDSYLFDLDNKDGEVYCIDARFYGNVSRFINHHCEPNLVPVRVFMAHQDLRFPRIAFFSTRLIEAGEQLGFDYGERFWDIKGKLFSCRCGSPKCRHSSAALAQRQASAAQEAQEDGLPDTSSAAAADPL

Protein arginine N-methyltransferase 3 (Homo sapiens), sequence (O60678 2-531 limits assumed): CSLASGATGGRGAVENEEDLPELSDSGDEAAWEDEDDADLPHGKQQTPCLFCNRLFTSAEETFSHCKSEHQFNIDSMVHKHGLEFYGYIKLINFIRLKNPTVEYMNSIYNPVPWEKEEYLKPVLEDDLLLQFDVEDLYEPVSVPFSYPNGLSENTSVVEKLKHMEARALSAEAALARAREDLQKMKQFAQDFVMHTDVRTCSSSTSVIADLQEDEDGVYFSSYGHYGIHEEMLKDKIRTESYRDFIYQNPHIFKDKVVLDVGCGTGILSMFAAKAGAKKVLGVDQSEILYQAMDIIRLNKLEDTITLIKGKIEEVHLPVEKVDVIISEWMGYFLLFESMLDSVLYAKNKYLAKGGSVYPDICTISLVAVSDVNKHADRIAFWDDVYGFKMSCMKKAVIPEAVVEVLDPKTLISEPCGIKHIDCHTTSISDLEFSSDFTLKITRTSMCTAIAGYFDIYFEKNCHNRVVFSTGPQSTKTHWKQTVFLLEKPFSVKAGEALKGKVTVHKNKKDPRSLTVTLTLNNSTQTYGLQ

Compound	inhibition [1] [%]	inhibition [2] [%]	fraction unbound at 16 h, 1 µM [3]	inhibition [4] [%]	pIC50 [5]	CLint scaled at 1 µM [6] [mL/min/kg]	inhibition [7] [%]
O=C1Cc2cc(C(=O)N[C@H]3C[C@H]4CC[C@@H](C3)N4S(=O)(=O)N3CCC(NCc4ccccc4)CC3)c(Cl)cc2N1	< 30	< 30	0.32	< 30	< 4.30	34	< 30
O=C1Cc2cc(C(=O)N[C@H]3C[C@H]4CC[C@@H](C3)N4S(=O)(=O)CC3CCN(CCCC(F)(F)F)CC3)c(Cl)cc2N1	< 30	< 30	0.53	< 30	< 4.30	24	< 30
